Results from ChEMBL document CHEMBL4706714 (Bioorg Med Chem, 2021).
Active and inactive are the calls of the source. No cut-off for these calls is given here.

What was measured:
[1] = Inhibition of human full length N-terminal His-tagged GARFTase expressed in Chinese Hamster MTXRII-OuaR2-4 R2 cells assessed as reduction in THF formation using 10-CHOTHF as substrate by spectrophotometric method
[2] = test system: KB; assay: Antiproliferative activity against human KB cells assessed as reduction in cell viability after 96 hrs in presence of thymidine by CellTiter-blue assay; format: functional, cell-based
In short: (§1)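 KB cells, 4000 cells/well, in folate-free RPMI 1640 with 10% dialyzed FBS and 2 nM leucovorin. A range of drug concentrations was co-incubated with adenosine (60 μM) or thymidine (10 μM) for 96 h at 37 °C. Proliferation was read by CellTiter-blue fluorescence. Data are representative of at least triplicate experiments.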

[3] = test system: KB; assay: Antiproliferative activity against human KB cells assessed as reduction in cell viability after 96 hrs in presence of folic acid by CellTiter-blue assay; format: functional, cell-based
In short: (§2)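 Cells grown in folate-free RPMI with 10% dialyzed FBS, 2 nM leucovorin, 2 mM L-glutamine; 2500–5000 cells/well, inhibitors 0–1000 nM, with 200 nM folic acid added in parallel wells to block FR uptake.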

[4] = test system: KB; assay: Antiproliferative activity against human KB cells assessed as reduction in cell viability after 96 hrs by CellTiter-blue assay; format: functional, cell-based
[5] = test system: IGROV-1; assay: Antiproliferative activity against human IGROV1 cells assessed as reduction in cell viability after 96 hrs in presence of folic acid by CellTiter-blue assay; format: functional, cell-based; conditions: IGROV-1, 96 h; in short: as §2
[6] = test system: KB; assay: Antiproliferative activity against human KB cells assessed as reduction in cell viability after 96 hrs in presence of adenosine by CellTiter-blue assay; format: functional, cell-based; in short: as §1
[7] = Cytotoxicity against Chinese Hamster MTXRII-OuaR2-4 R2 cells assessed as reduction in cell proliferation after 96 hrs by CellTiter-blue assay; format: cell-based; conditions: Cricetulus griseus, R2, 96 h
[8] = test system: IGROV-1; assay: Antiproliferative activity against human IGROV1 cells assessed as reduction in cell viability after 96 hrs by CellTiter-blue assay; format: functional, cell-based; conditions: IGROV-1, 96 h
[9] = biological target: T1, Bifunctional purine biosynthesis protein ATIC (Homo sapiens, UniProt P31939); assay: Inhibition of human full length N-terminal His-tagged ATIC expressed in Chinese Hamster MTXRII-OuaR2-4 R2 cells assessed as reduction in THF formation using 10-CHOTHF as substrate by spectrophotometric method
Target sequence in this assay (P31939 whole entry): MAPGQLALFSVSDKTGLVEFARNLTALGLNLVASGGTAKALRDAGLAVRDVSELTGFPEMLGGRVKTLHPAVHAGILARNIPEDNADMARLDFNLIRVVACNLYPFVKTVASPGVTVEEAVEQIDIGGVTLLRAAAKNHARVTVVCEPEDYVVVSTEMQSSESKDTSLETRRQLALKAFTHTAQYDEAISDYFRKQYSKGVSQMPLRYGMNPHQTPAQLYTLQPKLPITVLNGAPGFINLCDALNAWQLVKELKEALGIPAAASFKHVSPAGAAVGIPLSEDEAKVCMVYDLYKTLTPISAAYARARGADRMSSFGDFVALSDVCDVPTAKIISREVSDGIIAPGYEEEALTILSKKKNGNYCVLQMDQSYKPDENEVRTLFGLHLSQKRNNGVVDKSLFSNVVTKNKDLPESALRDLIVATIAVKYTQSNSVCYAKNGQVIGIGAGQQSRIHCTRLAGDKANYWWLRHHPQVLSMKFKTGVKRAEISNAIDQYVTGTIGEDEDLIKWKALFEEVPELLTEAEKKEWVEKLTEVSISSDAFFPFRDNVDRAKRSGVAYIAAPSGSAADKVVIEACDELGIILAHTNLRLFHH

[10] = test system: IGROV-1; assay: Inhibition of de nova purine biosynthesis in human IGROV1 assessed as decrease in AMP level at 1 uM after 48 hrs by LC-MS/MS analysis; format: functional
In short: (§3)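 NCI-IGROV1 ovarian cells in folate-free RPMI, 10% FBS, 2 mM L-glutamine, five replicate dishes, adhered 24 h; medium replaced and 1 μM inhibitor or DMSO vehicle added for 48 h. Extracted metabolites measured by reverse-phase LC-MS, negative ion mode, identified by exact mass and retention time against standards; normalized to cell protein; expressed relative to vehicle control.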

[11] = Inhibition of de nova purine biosynthesis in human IGROV1 assessed as decrease in ATP level at 1 uM after 48 hrs by LC-MS/MS analysis relative to control; format: functional; conditions: IGROV-1; in short: as §3
[12] = Inhibition of de nova purine biosynthesis in human IGROV1 assessed as decrease in IMP level at 1 uM after 48 hrs by LC-MS/MS analysis relative to control; format: functional; conditions: IGROV-1; in short: as §3
[13] = Inhibition of de nova purine biosynthesis in human IGROV1 assessed as decrease in ADP level at 1 uM after 48 hrs by LC-MS/MS analysis relative to control; format: functional; conditions: IGROV-1; in short: as §3
[14] = test system: IGROV-1; assay: Inhibition of GARFTase in human IGROV1 assessed as increase in GAR level at 1 uM after 48 hrs by LC-MS/MS analysis; in short: as §3
[15] = test system: IGROV-1; assay: Inhibition of GARFTase in human IGROV1 assessed as decrease in fGAR level at 1 uM after 48 hrs by LC-MS/MS analysis relative to control; in short: as §3
[16] = biological target: T1, Bifunctional purine biosynthesis protein ATIC; assay: Inhibition of AICARFTase in human IGROV1 assessed as decrease in ZMP level at 1 uM after 48 hrs by LC-MS/MS analysis relative to control; conditions: IGROV-1; in short: as §3
Target sequence in this assay (P31939 whole entry, looked up): as the sequence (P31939 whole entry) above

[17] = biological target: Folate receptor alpha (Homo sapiens) (UniProt P15328); assay: Displacement of [3H]-folic acid from human FRalpha expressed in Chinese Hamster MTXRII-OuaR2-4 R2 cells after 15 mins by liquid scintillation counting method; format: cell-based
In short: (§4)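 RT16 (FRα) or D4 (FRβ) CHO transfectants, 1 × 10^6 cells, adhered 24 h; washed at 4 °C with DPBS, pH 3.5 acetate buffer to strip bound folate, then HBS pH 7.4. Incubated 15 min at 0 °C with 50 nM [3H]folic acid plus competitor 0–1 μM; bound label per mg protein (Folin-phenol).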

[18] = biological target: Folate receptor beta (Homo sapiens) (UniProt P14207); assay: Displacement of [3H]-folic acid from human FRbeta expressed in Chinese Hamster MTXRII-OuaR2-4 R2 cells after 15 mins by liquid scintillation counting method; format: cell-based; in short: as §4
Sequence of Folate receptor beta (Homo sapiens) (P14207 17-230 limits assumed): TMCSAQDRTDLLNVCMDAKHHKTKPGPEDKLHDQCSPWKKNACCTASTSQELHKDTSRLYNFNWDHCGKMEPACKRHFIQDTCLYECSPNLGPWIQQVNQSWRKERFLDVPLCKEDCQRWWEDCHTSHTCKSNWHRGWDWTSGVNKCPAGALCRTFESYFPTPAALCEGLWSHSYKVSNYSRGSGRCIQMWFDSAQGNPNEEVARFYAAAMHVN

Sequence of Folate receptor alpha (Homo sapiens) (P15328 25-234 limits assumed): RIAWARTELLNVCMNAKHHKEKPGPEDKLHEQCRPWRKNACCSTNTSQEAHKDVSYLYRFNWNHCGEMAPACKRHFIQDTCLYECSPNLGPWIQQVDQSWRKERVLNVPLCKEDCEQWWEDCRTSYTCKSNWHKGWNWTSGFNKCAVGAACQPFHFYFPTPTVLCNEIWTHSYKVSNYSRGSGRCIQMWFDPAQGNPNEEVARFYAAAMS

SMILES | Ki [1] | Activity [2] | IC50 [3] | IC50 [4] | IC50 [5] | Activity [6] | IC50 [7] | IC50 [8] | Ki [9] | inhibition [10] | inhibition at 1 µM [11] | inhibition at 1 µM [12] | inhibition at 1 µM [13] | fold change (FC) [14] | inhibition [15] | inhibition [16] | Activity [17] | Activity [18]
Nc1nc2sc(CCCCc3csc(C(=O)N[C@@H](CCC(=O)O)C(=O)O)c3)cc2c(=O)[nH]1 | > 150 µM | Active | > 1000 nM | 6.85 nM | > 1000 nM | inactive | > 1000 nM | 108 nM | 8.03 µM | – | – | – | – | – | – | – | – | –
Nc1nc2[nH]c(CCCc3ccc(C(=O)N[C@@H](CCC(=O)O)C(=O)O)s3)cc2c(=O)[nH]1 | – | – | – | – | – | – | – | – | – | Active | 75% | 60% | 60% | 150 | 99% | 50% | – | –
Nc1nc2[nH]cc(CCc3ccc(C(=O)N[C@@H](CCC(=O)O)C(=O)O)cc3)c2c(=O)[nH]1 [PEMETREXED] | > 150 µM | – | – | – | – | – | – | – | – | – | – | – | – | – | – | – | – | –
Nc1nc2sc(CCCCc3ccc(C(=O)N[C@@H](CCC(=O)O)C(=O)O)o3)cc2c(=O)[nH]1 | 10.7 µM | Active | > 1000 nM | 7.9 nM | > 1000 nM | inactive | > 1000 nM | > 1000 nM | 24.7 µM | – | – | – | – | – | – | – | 89% | 60%
Nc1nc2sc(CCCCc3cc(C(=O)N[C@@H](CCC(=O)O)C(=O)O)cs3)cc2c(=O)[nH]1 | 0.15 µM | Active | > 1000 nM | 4.74 nM | > 1000 nM | inactive | > 1000 nM | > 1000 nM | 1.07 µM | – | – | – | – | – | – | – | – | –
Nc1nc2sc(CCCCc3ccc(C(=O)N[C@@H](CCC(=O)O)C(=O)O)cc3)cc2c(=O)[nH]1 | – | Active | > 1000 nM | – | > 1000 nM | inactive | > 1000 nM | – | 9.48 µM | – | – | – | – | – | – | – | – | –
Nc1nc2sc(CCCCc3ccc(C(=O)N[C@@H](CCC(=O)O)C(=O)O)s3)cc2c(=O)[nH]1 | 1.36 µM | Active | > 1000 nM | 2.1 nM | > 1000 nM | inactive | > 1000 nM | 10.1 nM | 5.15 µM | Active | 75% | 60% | 60% | 150 | 50% | Active | 89% | 60%
Nc1nc2[nH]cc(CCCCc3ccc(C(=O)N[C@@H](CCC(=O)O)C(=O)O)cc3)c2c(=O)[nH]1 | – | Active | – | – | – | inactive | – | – | – | – | – | – | – | – | – | – | – | –
Nc1nc2sc(CCCc3csc(C(=O)N[C@@H](CCC(=O)O)C(=O)O)c3)cc2c(=O)[nH]1 | – | Active | > 1000 nM | 1.48 nM | > 1000 nM | inactive | > 1000 nM | 86.7 nM | 19.8 µM | – | – | – | – | – | – | – | – | –
Nc1nc2sc(CCCc3ccc(C(=O)N[C@@H](CCC(=O)O)C(=O)O)s3)cc2c(=O)[nH]1 | 8.19 µM | Active | > 1000 nM | 1.42 nM | > 1000 nM | inactive | > 1000 nM | 54.1 nM | 14.5 µM | Active | 75% | 60% | 60% | 150 | 75% | Active | 89% | 60%
Nc1nc2sc(CCCc3cc(C(=O)N[C@@H](CCC(=O)O)C(=O)O)cs3)cc2c(=O)[nH]1 | 0.91 µM | Active | > 1000 nM | 1.82 nM | > 1000 nM | inactive | > 1000 nM | 26 nM | 8.37 µM | – | – | – | – | – | – | – | – | –
